{
  "source": "ChEMBL document CHEMBL1123102",
  "about": "“Synthesis and anthelmintic activity of 5(6)-(benzimidazol-2-ylcarbamoyl) and (4-substituted piperazin-1-yl)benzimidazoles” (1985)",
  "key": {"Rattus norvegicus [1]": {"tested_on": "Rattus norvegicus", "experiment": "Antitapeworm activity evaluated as reduction of worms with scolices against Hymenolepis nana in rat (dose 100 mg/kg X 3)administered orally", "format": "functional", "settings": "route oral", "how_it_was_run": "(§1)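 Newly weaned male albino rats (Freiburg strain, 25–30 g) were infected orally with 200 viable H. nana ova. Those passing eggs on day 17 were treated orally, 3–5 per group, three daily doses after a 5–6 h fast. Rats were fasted again on day 3 of treatment and sacrificed. Worms with scolices and worm-free animals were scored.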"}, "Rattus norvegicus [2]": {"tested_on": "Rattus norvegicus", "experiment": "Antitapeworm activity evaluated as reduction of worms with scolices against Hymenolepis nana in rat (dose 50 mg/kg X 3)administered orally", "format": "functional", "settings": "route oral", "how_it_was_run": "as §1"}, "Rattus norvegicus [3]": {"tested_on": "Rattus norvegicus", "experiment": "Antitapeworm activity evaluated as(percent animal freed of worms) against Hymenolepis nana in rat (dose 50 mg/kg X 3)administered orally", "format": "functional", "settings": "route oral", "how_it_was_run": "as §1"}, "Rattus norvegicus [4]": {"tested_on": "Rattus norvegicus", "experiment": "Antitapeworm activity evaluated as(percent animal freed of worms) against Hymenolepis nana in rat ( dose 250 mg/kg X 3)administered orally", "format": "functional", "settings": "route oral", "how_it_was_run": "as §1"}, "Rattus norvegicus [5]": {"tested_on": "Rattus norvegicus", "experiment": "Antitapeworm activity evaluated as reduction of worms with scolices against Hymenolepis nana in rat (dose 250 mg/kg X 3) administered orally", "format": "functional", "settings": "route oral", "how_it_was_run": "as §1"}, "Rattus norvegicus [6]": {"tested_on": "Rattus norvegicus", "experiment": "Antitapeworm activity evaluated as (percent animal freed of worms) against Hymenolepis nana in rat (dose 100 mg/kg X 3)administered orally", "format": "functional", "settings": "route oral", "how_it_was_run": "as §1"}, "Rattus norvegicus [7]": {"tested_on": "Rattus norvegicus", "experiment": "Antifilarial activity evaluated as (percent reduction of microfilariae) against Litomosoides carinii in Coton rat, at a dose (6 mg/kg X 5) administered intraperitoneally", "format": "functional", "how_it_was_run": "(§2)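 Cotton rats (Sigmodon hispidus) infected with L. carinii by vector mite (Liponyssus bacoti) transmission. Animals with ≥250 microfilariae per 5 µL blood after prepatency were used, 3–4 per experiment. Drug was given i.p. in water or Tween 80 suspension daily for 5 days. Blood smears were read weekly up to 6 weeks. Adult worms were examined at sacrifice on day 42.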"}, "Rattus norvegicus [8]": {"tested_on": "Rattus norvegicus", "experiment": "Antifilarial activity evaluated as (percent death of adult worms on a day 42) against Litomosoides carinii in Coton rat, at a dose (6 mg/kg X 5) administered intraperitoneally; Nil", "format": "functional, organism-based", "how_it_was_run": "(§3)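 Cotton rats (Sigmodon hispidus) were infected with L. carinii through the vector Liponyssus bacoti. At the end of the prepatent period, animals with at least 250 microfilariae per blood sample were selected, 3–4 per experiment. Drug in water or Tween 80 suspension was given ip daily for 5 days. Blood smears were taken weekly up to 6 weeks. On day 42, animals were killed and the condition of adult male and female worms assessed.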"}, "Rattus norvegicus [9]": {"tested_on": "Rattus norvegicus", "experiment": "Antifilarial activity evaluated as (persistance of microfilaricidal effect)against Litomosoides carinii in Coton rat, at a dose (6 mg/kg X 5)administered intraperitoneally", "format": "functional", "how_it_was_run": "as §2"}, "Rattus norvegicus [10]": {"tested_on": "Rattus norvegicus", "experiment": "Antifilarial activity evaluated as (percent death of adult worms on day 42) against Litomosoides carinii in Cotton rat, at a dose (30 mg/kg X 5) administered intraperitoneally", "format": "functional", "how_it_was_run": "as §3"}, "Rattus norvegicus [11]": {"tested_on": "Rattus norvegicus", "experiment": "Antitapeworm activity evaluated as reduction of worms with scolices against Hymenolepis nana in rat ( dose 250 mg/kg X3 )administered orally", "format": "functional", "settings": "route oral", "how_it_was_run": "as §1"}, "Rattus norvegicus [12]": {"tested_on": "Rattus norvegicus", "experiment": "Antifilarial activity evaluated as (percent reduction of microfilariae) against Litomosoides carinii in Coton rat, at a dose (30 mg/kg X 5) administered intraperitoneally", "format": "functional", "how_it_was_run": "as §2"}, "Rattus norvegicus [13]": {"tested_on": "Rattus norvegicus", "experiment": "Antitapeworm activity evaluated as(percent animal freed of worms) against Hymenolepis nana in rat (dose 250 mg/kg X 3)administered orally", "format": "functional", "settings": "route oral", "how_it_was_run": "as §1"}, "Rattus norvegicus [14]": {"tested_on": "Rattus norvegicus", "experiment": "Antifilarial activity evaluated as (persistance of microfilaricidal effect)against Litomosoides carinii in Cotton rat, at a dose (30 mg/kg X 5) administered intraperitoneally", "format": "functional", "how_it_was_run": "as §2"}, "Rattus norvegicus [15]": {"tested_on": "Rattus norvegicus", "experiment": "Antitapeworm activity evaluated as reduction of worms with scolices against Hymenolepis nana in rat ( dose 250 mg/kg X 3) administered orally", "format": "functional", "settings": "route oral", "how_it_was_run": "as §1"}, "Rattus norvegicus [16]": {"tested_on": "Rattus norvegicus", "experiment": "Antifilarial activity evaluated as (persistance of microfilaricidal effect) against Litomosoides carinii in Coton rat, at a dose (30 mg/kg X 5) administered intraperitoneally", "format": "functional", "how_it_was_run": "as §2"}, "Rattus norvegicus [17]": {"tested_on": "Rattus norvegicus", "experiment": "Antifilarial activity evaluated as (percent death of adult worms on day 42) against Litomosoides carinii in Coton rat, at a dose (30 mg/kg X 5) administered intraperitoneally", "format": "functional", "how_it_was_run": "as §3"}, "Rattus norvegicus [18]": {"tested_on": "Rattus norvegicus", "experiment": "Antitapeworm activity evaluated as(percent animal freed of worms) against Hymenolepis nana in rat (dose 400 mg/kg X 3)administered orally", "format": "functional", "settings": "route oral", "how_it_was_run": "as §1"}, "Rattus norvegicus [19]": {"tested_on": "Rattus norvegicus", "experiment": "Antitapeworm activity evaluated as reduction of worms with scolices against Hymenolepis nana in rat ( dose 400 mg/kg X 3) administered orally", "format": "functional", "settings": "route oral", "how_it_was_run": "as §1"}},
  "data": [
    {"smiles": "COC(=O)Nc1nc2cc(N3CCN(C(=O)c4ccccc4)CC3)ccc2[nH]1", "values": [
      {"measurement": "Reduction", "setting": "Rattus norvegicus [1]", "result": 100, "unit": "%"},
      {"measurement": "Reduction", "setting": "Rattus norvegicus [2]", "result": 100, "unit": "%"},
      {"measurement": "Reduction", "setting": "Rattus norvegicus [3]", "result": 85, "unit": "%"},
      {"measurement": "Reduction", "setting": "Rattus norvegicus [4]", "result": 100, "unit": "%"},
      {"measurement": "Reduction", "setting": "Rattus norvegicus [5]", "result": 100, "unit": "%"},
      {"measurement": "Reduction", "setting": "Rattus norvegicus [6]", "result": 100, "unit": "%"}
    ]},
    {"smiles": "CCN(CC)C(=O)N1CCN(C)CC1", "note": "[DIETHYLCARBAMAZINE]", "values": [
      {"measurement": "Removal", "setting": "Rattus norvegicus [7]", "result": ">95", "unit": "%"},
      {"measurement": "Death", "setting": "Rattus norvegicus [8]", "result": "Nil"},
      {"measurement": "Activity", "setting": "Rattus norvegicus [9]", "result": 7}
    ]},
    {"smiles": "COC(=O)Nc1nc2cc(N3CCN(C(=O)c4ccco4)CC3)ccc2[nH]1", "values": [
      {"measurement": "Death", "setting": "Rattus norvegicus [10]", "result": 90, "unit": "%"},
      {"measurement": "Reduction", "setting": "Rattus norvegicus [11]", "result": 100, "unit": "%"},
      {"measurement": "Removal", "setting": "Rattus norvegicus [12]", "result": ">90", "unit": "%"},
      {"measurement": "Reduction", "setting": "Rattus norvegicus [13]", "result": 100, "unit": "%"},
      {"measurement": "Activity", "setting": "Rattus norvegicus [14]", "result": 42}
    ]},
    {"smiles": "CCN(CC)C(=O)N1CCN(c2ccc3[nH]c(NC(=O)OC)nc3c2)CC1", "values": [
      {"measurement": "Reduction", "setting": "Rattus norvegicus [15]", "result": 100, "unit": "%"},
      {"measurement": "Activity", "setting": "Rattus norvegicus [16]", "result": 42},
      {"measurement": "Removal", "setting": "Rattus norvegicus [12]", "result": ">95", "unit": "%"},
      {"measurement": "Reduction", "setting": "Rattus norvegicus [13]", "result": 100, "unit": "%"},
      {"measurement": "Death", "setting": "Rattus norvegicus [17]", "result": 100, "unit": "%"}
    ]},
    {"smiles": "COC(=O)Nc1nc2cc(C(=O)c3ccccc3)ccc2[nH]1", "note": "[MEBENDAZOLE]", "values": [
      {"measurement": "Reduction", "setting": "Rattus norvegicus [18]", "result": 0, "unit": "%"},
      {"measurement": "Reduction", "setting": "Rattus norvegicus [19]", "result": 0, "unit": "%"}
    ]}
  ]
}
